Laboratory results taken from PMC4502975 (Angewandte Chemie (International Ed. in English), 2014).
Entries after “also recorded” stand apart in the source; their conditions may differ.

Legend:
human AC [1] = target: T1, human AC (Homo sapiens, UniProt Q13510); test: Kinetic analysis of the AC reaction; type: biochemical; settings: mean of two independent experiments
T1 sequence (Q13510 22-395): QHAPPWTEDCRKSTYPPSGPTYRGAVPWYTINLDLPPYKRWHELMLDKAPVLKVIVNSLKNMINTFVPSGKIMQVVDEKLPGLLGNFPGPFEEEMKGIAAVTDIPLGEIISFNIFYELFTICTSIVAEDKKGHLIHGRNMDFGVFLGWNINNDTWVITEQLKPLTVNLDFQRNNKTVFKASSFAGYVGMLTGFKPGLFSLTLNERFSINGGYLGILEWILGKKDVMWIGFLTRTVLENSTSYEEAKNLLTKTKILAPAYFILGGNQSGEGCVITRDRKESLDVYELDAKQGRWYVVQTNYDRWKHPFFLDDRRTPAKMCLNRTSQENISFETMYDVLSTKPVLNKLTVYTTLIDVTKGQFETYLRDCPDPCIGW
Outline: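 Kinetic analysis of the fluorescence-based AC reaction run with vehicle (1% DMSO) or test compound at 20 or 50 nm, n=6 each. Vmax given in relative fluorescence units; KM derived for each condition. Values are the mean of two independent experiments.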

[2] = Buffer stability in AC assay buffer pH 4.5 by LC-MS; type: physicochemical
[3] = target: T2, purified recombinant human AC (Homo sapiens, UniProt Q13510); test: LC-MS study of covalent adduct with AC; type: binding; settings: 1:10 protein:compound, 1 h, 37 °C, pH 4.5
T2 sequence (Q13510 143-395 limits assumed): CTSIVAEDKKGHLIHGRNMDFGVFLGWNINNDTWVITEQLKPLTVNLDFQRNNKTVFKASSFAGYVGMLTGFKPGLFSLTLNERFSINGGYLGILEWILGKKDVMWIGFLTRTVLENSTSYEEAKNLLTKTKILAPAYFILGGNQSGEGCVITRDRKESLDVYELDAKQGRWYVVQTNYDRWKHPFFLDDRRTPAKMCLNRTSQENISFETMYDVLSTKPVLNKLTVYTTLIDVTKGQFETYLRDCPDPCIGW
T2 sequence (Q13510 22-142 limits assumed): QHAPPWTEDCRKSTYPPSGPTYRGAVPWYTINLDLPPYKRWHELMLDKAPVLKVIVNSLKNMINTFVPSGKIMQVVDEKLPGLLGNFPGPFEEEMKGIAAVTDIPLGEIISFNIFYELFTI

[4] = Chemical stability in [D6]DMSO; type: physicochemical
human AC [5] = target: T1, human AC; test: Acid ceramidase; type: biochemical; settings: for IC50 [nM] ±S.E.M on human AC: means of at least three determinations
rat AC = settings: read-out: IC50 for rat AC; cited from earlier work

SMILES: O=C(NCCCCc1ccccc1)n1c(=O)oc2ccccc21 [9 a, 2-oxo-N-(4-phenylbutyl)-1,3-benzoxazole-3-carboxamide]
- Vmax (human AC [1]; 9 a 20 nM): 7808 RFU
- Vmax (human AC [1]; 9 a 50 nM): 3889 RFU
- half-life at 10 µM [2]: 2.1 ± 0.05 h
- covalent binding to AC (LC-MS, tryptic peptide CTSIVAEDK) [3]: covalently binds to the catalytic cysteine, Cys-143

SMILES: O=c1oc2ccccc2n1C(=S)NCCCCc1ccccc1 [9 b]
- chemical stability in [D6]DMSO [4]: limited chemical stability
- IC50 [nM] ±S.E.M on human AC (human AC [5]): not stable

SMILES: CN(CCCCc1ccccc1)C(=O)n1c(=O)oc2ccccc21 [9 c]
- IC50 [nM] ±S.E.M on human AC (human AC [5]): no inhibitory activity; also recorded: no inhibition

SMILES: O=C(OCCCCc1ccccc1)n1c(=O)oc2ccccc21 [9 d]
- IC50 [nM] ±S.E.M on human AC (human AC [5]): no inhibitory activity; also recorded: no inhibition

SMILES: O=C(CCCCCc1ccccc1)n1c(=O)oc2ccccc21 [9 e]
- IC50 [nM] ±S.E.M on human AC (human AC [5]): Loss of activity; also recorded: no inhibition

SMILES: O=C(NCCCCc1ccccc1)n1c(=O)oc2cc(Br)ccc21 [16 a]
- potency relative to 9 a (human AC [5]; human AC): two-fold increase in potency
- half-life at 10 µM [2]: 4.9 ± 0.5 h

SMILES: CCCCCCNC(=O)n1cc(F)c(=O)[nH]c1=O [carmofur, 5-fluoro-N-hexyl-2,4-dioxo-pyrimidine-1-carboxamide]
- IC50 (rat AC): 29 nM

SMILES: O=c1[nH]c2ccc(-c3ccc(F)cc3)cc2o1 [compound 19]
- inhibition of AC in vitro (human AC [5]; at 10 μM): did not inhibit
